Holding throughout (assay type): cell-based
Experiment [1] addresses T1, Dihydroorotate dehydrogenase (quinone), mitochondrial (Homo sapiens, UniProt Q02127). Kind of experiment: Inhibition of DHODH in human HEK293 cells transfected with ISRE-luciferase reporter gene assessed as increase in 125 IU/ml IFN-alpha stimulated DDX58 mRNA expression at 80 uM measured after 16 hrs by RT-qPCR analysis relative to control. In short, it runs like this:
(§1)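 ISRE-Luc HEK cells co-treated with increasing IFN-α concentrations and DMSO or compound (80 µM) for 16 h. Total RNA extracted from 2×10^5 cells with DNase step; qPCR 35 cycles. CT values normalized to RPL13A and unstimulated controls (2^-ΔΔCT), expressed as fold change versus DMSO alone. Three independent experiments; two-way ANOVA with Bonferroni.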
A general note: Reporter assays use an easily measured gene product as a stand-in for the process of interest.

Experiment [2] deals with T1, Dihydroorotate dehydrogenase (quinone), mitochondrial. In words: Inhibition of DHODH in human HEK-293 cells transfected with ISRE-luciferase reporter gene assessed as increase in IFN-alpha mediated cellular response at 6 to 178 uM after 24 hrs by luciferase reporter gene assay. As to conditions: HEK293, dose 6-178 µM.
Experiment [3] has the same target. Kind of experiment: Inhibition of DHODH in human HEK293 cells transfected with ISRE-luciferase reporter gene assessed as increase in 60 IU/ml IFN-alpha stimulated IFIT3 mRNA expression at 80 uM measured after 16 hrs by RT-qPCR analysis relative to control. Summed up: as §1
Experiment [4] shares this target. In words: Inhibition of DHODH in human HEK293 cells transfected with ISRE-luciferase reporter gene assessed as increase in 30 IU/ml IFN-alpha stimulated IFITM3 mRNA expression at 80 uM measured after 16 hrs by RT-qPCR analysis relative to control. Summed up:
as §1

The target is the same in experiment [5]. In words: Inhibition of DHODH in human HEK293 cells transfected with ISRE-luciferase reporter gene assessed as increase in 125 IU/ml IFN-alpha stimulated IFIT5 mRNA expression at 80 uM measured after 16 hrs by RT-qPCR analysis relative to control. Summed up:
as §1

Experiment [6] shares this target. In words: Inhibition of DHODH in human HEK293 cells transfected with ISRE-luciferase reporter gene assessed as increase in 30 IU/ml IFN-alpha stimulated IFIT1 mRNA expression at 80 uM measured after 16 hrs by RT-qPCR analysis relative to control. In short, it runs like this:
as §1

Calls of active or inactive are those of the source. No cut-off for these calls is given here.

T1 sequence (Q02127 whole entry): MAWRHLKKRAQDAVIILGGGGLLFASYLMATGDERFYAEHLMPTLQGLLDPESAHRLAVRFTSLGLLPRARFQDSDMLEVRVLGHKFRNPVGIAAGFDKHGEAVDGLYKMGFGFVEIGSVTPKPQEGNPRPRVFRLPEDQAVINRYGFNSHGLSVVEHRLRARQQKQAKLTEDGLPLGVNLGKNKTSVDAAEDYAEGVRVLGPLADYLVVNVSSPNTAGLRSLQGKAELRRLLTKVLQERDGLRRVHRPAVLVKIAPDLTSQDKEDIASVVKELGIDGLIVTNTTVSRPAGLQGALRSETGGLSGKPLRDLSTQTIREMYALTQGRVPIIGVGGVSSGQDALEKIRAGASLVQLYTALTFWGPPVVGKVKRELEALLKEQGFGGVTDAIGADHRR

`O=C1OC2(CCCCC2)c2ccn(C3CC3)c(=O)c21`: the fold change (FC) in experiment [1] was 31; in experiment [3] it was 69; in experiment [4], 6; in experiment [5] it was 4; in experiment [6], 51. Further, the result in experiment [2] was Active.

(Values after ChEMBL document CHEMBL4680118, “Cerpegin-derived furo[3,4-c]pyridine-3,4(1H,5H)-diones enhance cellular response to interferons by de novo pyrimidine biosynthesis inhibition” (Eur J Med Chem, 2020).)
